Measurements from ChEMBL document CHEMBL1152173, “Synthesis and in vitro evaluation of the antifungal activities of dihydropyrimidinones” (2008).
The source made the active and inactive calls. The calls are words filed in the database; no cut-off is given here.

Key:
Format in all cases: functional
[1] = test system: Trichoderma hamatum; test: Antifungal activity against Trichoderma hamatum assessed as radial growth at 5% after 48 hrs by poison food technique of Flack relative to control
Summary of the method: (§1)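 Acetone stock added to molten sterilized PDA to final 0.5–7%, plated in 90 mm dishes with compound-free plates as control. Each plate was inoculated with a 9 mm disc from a 4-day-old culture, incubated at 25 ± 1 °C, and colony diameter measured at 24 h intervals. % inhibition = (control − treatment)/control × 100; three replicates averaged.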

[2] = test system: Trichoderma hamatum; test: Antifungal activity against Trichoderma hamatum assessed as radial growth at 7% after 48 hrs by poison food technique of Flack relative to control; summary of the method: as §1
[3] = test system: Trichoderma koningii; test: Antifungal activity against Trichoderma koningii assessed as radial growth at 5% after 24 hrs by poison food technique of Flack
Summary of the method: (§2)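 Poisoned-food method: acetone stock mixed into molten sterilized potato dextrose agar to final 0.5, 1, 3, 5 or 7%, poured into 90 mm plates. Plates were inoculated with a 9 mm mycelial disc from a 4-day-old pure culture and incubated at 25 ± 1 °C. Colony diameter (mm) was read every 24 h; mean of three replicates.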

[4] = test system: Trichoderma koningii; test: Antifungal activity against Trichoderma koningii assessed as radial growth at 7% after 24 hrs by poison food technique of Flack; summary of the method: as §2
[5] = test system: Trichoderma koningii; test: Antifungal activity against Trichoderma koningii assessed as radial growth at 7% after 48 hrs by poison food technique of Flack relative to control; summary of the method: as §1
[6] = test system: Trichoderma hamatum; test: Antifungal activity against Trichoderma hamatum assessed as radial growth at 5% after 24 hrs by poison food technique of Flack; summary of the method: as §2
[7] = test system: Trichoderma hamatum; test: Antifungal activity against Trichoderma hamatum assessed as radial growth at 5% after 48 hrs by poison food technique of Flack; summary of the method: as §2
[8] = test system: Trichoderma hamatum; test: Antifungal activity against Trichoderma hamatum assessed as radial growth at 7% after 48 hrs by poison food technique of Flack; summary of the method: as §2
[9] = test system: Aspergillus niger; test: Antifungal activity against Aspergillus niger assessed as radial growth at 3% after 72 hrs by poison food technique of Flack relative to control
[10] = test system: Aspergillus niger; test: Growth promotion of Aspergillus niger assessed as radial growth at 1% after 48 hrs by poison food technique of Flack relative to control
Summary of the method: (§3)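 Growth increase in poisoned PDA plates (acetone stock, final 0.5 or 1%) against untreated control plates. Inoculum was a 9 mm mycelial disc from a 4-day-old culture, incubated at 25 ± 1 °C, with colony diameter read every 24 h. Where treated growth exceeded control, percentage increase over control was recorded; average of three replicates.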

[11] = test system: Aspergillus niger; test: Growth promotion of Aspergillus niger assessed as radial growth at 1% after 72 hrs by poison food technique of Flack relative to control; summary of the method: as §3
[12] = test system: Trichoderma koningii; test: Growth promotion of Trichoderma koningii assessed as radial growth at 1% after 48 hrs by poison food technique of Flack relative to control
[13] = test system: Trichoderma koningii; test: Growth promotion of Trichoderma koningii assessed as radial growth at 0.5% after 24 hrs by poison food technique of Flack relative to control
[14] = test system: Trichoderma koningii; test: Growth promotion of Trichoderma koningii assessed as radial growth at 0.5% after 48 hrs by poison food technique of Flack relative to control
[15] = test system: Trichoderma koningii; test: Growth promotion of Trichoderma koningii assessed as radial growth at 0.5% after 72 hrs by poison food technique of Flack relative to control
[16] = test system: Trichoderma hamatum; test: Growth promotion of Trichoderma hamatum assessed as radial growth at 0.5% after 72 hrs by poison food technique of Flack relative to control
[17] = test system: Aspergillus niger; test: Growth promotion of Aspergillus niger assessed as radial growth at 0.5% after 24 hrs by poison food technique of Flack relative to control; summary of the method: as §3
[18] = test system: Aspergillus niger; test: Growth promotion of Aspergillus niger assessed as radial growth at 0.5% after 48 hrs by poison food technique of Flack relative to control; summary of the method: as §3
[19] = test system: Aspergillus niger; test: Growth promotion of Aspergillus niger assessed as radial growth at 0.5% after 72 hrs by poison food technique of Flack relative to control; summary of the method: as §3
[20] = test system: Aspergillus niger; test: Antifungal activity against Aspergillus niger assessed as radial growth at 3% after 24 hrs by poison food technique of Flack
Summary of the method: (§4)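 Poisoned-food assay on potato dextrose agar. Compound stock in acetone was added to molten sterilized PDA to a final 0.5, 1, 3, 5 or 7%, then 20 mL was poured per 90 mm plate. Each plate was inoculated with a 9 mm mycelial disc from a 4-day-old pure culture and incubated at 25 ± 1 °C. Colony diameter (mm) was read every 24 h; mean of three replicates.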

[21] = test system: Aspergillus niger; test: Antifungal activity against Aspergillus niger assessed as radial growth at 5% after 24 hrs by poison food technique of Flack; summary of the method: as §4
[22] = test system: Aspergillus niger; test: Antifungal activity against Aspergillus niger assessed as radial growth at 7% after 24 hrs by poison food technique of Flack; summary of the method: as §4
[23] = test system: Aspergillus niger; test: Antifungal activity against Aspergillus niger assessed as radial growth at 7% after 48 hrs by poison food technique of Flack; summary of the method: as §4
[24] = test system: Aspergillus niger; test: Antifungal activity against Aspergillus niger assessed as radial growth at 7% after 72 hrs by poison food technique of Flack; summary of the method: as §4
[25] = test system: Trichoderma hamatum; test: Growth promotion of Trichoderma hamatum assessed as radial growth at 1% after 24 hrs by poison food technique of Flack relative to control
[26] = test system: Trichoderma hamatum; test: Growth promotion of Trichoderma hamatum assessed as radial growth at 1% after 48 hrs by poison food technique of Flack relative to control
[27] = test system: Trichoderma hamatum; test: Growth promotion of Trichoderma hamatum assessed as radial growth at 0.5% after 24 hrs by poison food technique of Flack relative to control; summary of the method: as §3
[28] = test system: Trichoderma hamatum; test: Growth promotion of Trichoderma hamatum assessed as radial growth at 0.5% after 48 hrs by poison food technique of Flack relative to control
[29] = test system: Aspergillus niger; test: Antifungal activity against Aspergillus niger assessed as radial growth at 5% after 48 hrs by poison food technique of Flack; summary of the method: as §4
[30] = test system: Trichoderma koningii; test: Growth promotion of Trichoderma koningii assessed as radial growth at 1% after 72 hrs by poison food technique of Flack relative to control
[31] = test system: Trichoderma koningii; test: Antifungal activity against Trichoderma koningii assessed as radial growth at 7% after 48 hrs by poison food technique of Flack; summary of the method: as §2
[32] = test system: Trichoderma koningii; test: Growth promotion of Trichoderma koningii assessed as radial growth at 1% after 24 hrs by poison food technique of Flack relative to control
[33] = test system: Aspergillus niger; test: Growth promotion of Aspergillus niger assessed as radial growth at 1% after 24 hrs by poison food technique of Flack relative to control; summary of the method: as §3
[34] = test system: Trichoderma koningii; test: Antifungal activity against Trichoderma koningii assessed as radial growth at 3% after 24 hrs by poison food technique of Flack; summary of the method: as §2
[35] = test system: Trichoderma koningii; test: Antifungal activity against Trichoderma koningii assessed as radial growth at 5% after 48 hrs by poison food technique of Flack; summary of the method: as §2
[36] = test system: Trichoderma hamatum; test: Antifungal activity against Trichoderma hamatum assessed as radial growth at 7% after 72 hrs by poison food technique of Flack; summary of the method: as §2

Structure (SMILES)	inhibition (INH) [1]	inhibition (INH) [2]	Activity [3]	Activity [4]	inhibition (INH) [5]	Activity [6]	Activity [8]	inhibition (INH) [9]	Activity [10]	Activity [11]	Activity [12]	Activity [13]	Activity [14]	Activity [15]	Activity [17]	Activity [18]	Activity [19]	Activity [22]	Activity [23]	Activity [24]	further results
CCOC(=O)C1=C(C)NC(=S)NC1c1ccccc1O (configuration not stated)	100%	100%	Active	Active	93.75%	Active	Active	23.37%	94.34%	104.34%	113.53%	19.71%	53.12%	1.25%	90.09%	129.68%	93.61%	–	–	–	Activity [7]: Active; Activity [16]: 0.42%
CCOC(=O)C1=C(C)NC(=O)NC1c1ccc(N(C)C)cc1 (configuration not stated)	93.38%	96.38%	Active	Active	87.09%	–	–	74.11%	–	–	–	–	–	–	–	–	–	Active	Active	Active	Activity [20]: Active; Activity [21]: Active; Activity [25]: 3.15%; Activity [26]: 1.5%; Activity [27]: 8.97%; Activity [28]: 3.3%
CCOC(=O)C1=C(C)NC(=S)NC1c1ccc(N(C)C)cc1 (configuration not stated)	100%	100%	–	Active	95.31%	Active	Active	51.98%	86.6%	92.07%	18.21%	15.38%	18.75%	2.7%	60%	103.2%	100%	Active	Active	Active	Activity [7]: Active; Activity [21]: Active; Activity [29]: Active; Activity [30]: 1.35%
CCOC(=O)C1=C(C)NC(=O)NC1c1ccccc1O (configuration not stated)	94.23%	100%	–	Active	100%	–	Active	60.71%	–	–	–	6.49%	11.97%	6.37%	3.2%	–	–	Active	Active	–	Activity [31]: Active; Activity [32]: 5.79%; Activity [33]: 7.4%; Activity [27]: 5.68%; Activity [28]: 19.53%; Activity [16]: 4.07%
CCOC(=O)C1=C(C)NC(=O)NC1c1ccccc1 (configuration not stated)	96.89%	100%	Active	Active	100%	Active	Active	54.34%	13.37%	7.76%	–	–	–	–	19.44%	64.39%	27.63%	Active	–	–	Activity [34]: Active; Activity [35]: Active; Activity [31]: Active; Activity [36]: Active
CCOC(=O)C1=C(C)NC(=S)NC1c1ccccc1 (configuration not stated)	93%	100%	–	–	90.96%	–	Active	36.36%	50%	75.75%	3.92%	36.06%	16.26%	2.97%	133%	96.9%	106.06%	Active	Active	Active	Activity [32]: 26.94%; Activity [30]: 2.97%
